# Compound activity as filed in PubChem BioAssay.
# CHOP inh: blocks CHOP induction under ER stress; CHO-K1 CHOP-promoter luciferase, tunicamycin-induced, 15-18 h; inhibition, % at 10 µM; 220,000 compounds, 3.8% hits; AID 2732;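 active means compounds that reduced the stress-induced luciferase reporter signal by more than about 70% of percent inhibition, limit read from the data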;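 further: 0% = tunicamycin plus vehicle and 100% = wells without tunicamycin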
# UPR XBP1 act: adaptive UPR (XBP1) activation; CHO-XBP1 luciferase reporter, IRE1-XBP1 UPR activation, luminescence; percent of tunicamycin response, DMSO as zero; activation, % at 20 µM; 330,000 compounds, 0.33% hits; AID 463104;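 active means versus positive control, 20 µM dose yields 30% or more activation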;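 further: 100% = tunicamycin at 10 µg/mL and 0% = DMSO only wells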
#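 incubation = overnight seeding at 37 °C, 6 h compound treatment at 37 °C | assay system = CHO-XBP1 cells stably carrying IRE1-XBP1-driven luciferase reporter | input = 1000 cells per well | detection = luciferase luminescence | dosing = single point, 20 µM final compound, 1% DMSO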
# TLR9-MyD88 block: blocks human TLR9 binding to MyD88; Q9NR96+Q99836; CHO BLA complementation TLR9-MyD88, CCF4 FRET ratio; inhibition, % at 4.98 µM; 340,000 compounds, 0.21% hits;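 active means inhibition above the mean over all tested compounds plus 3 SD, cut at about 21% in these data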;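 further: 0% = DMSO only wells and 100% = clavulanate BLA inhibitor control wells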
# CHOP UPR activ: apoptotic UPR (CHOP) activation; CHO-CHOP luciferase reporter, luminescence; percent of tunicamycin response over DMSO baseline; activation, % at 10 µM; 330,000 compounds, 0.34% hits; AID 449763;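 active means at 10 µM dose, activation of 40% or more, normalized to positive control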;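 further: 100% = tunicamycin at 10 µg/mL and 0% = DMSO alone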
#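 System: CHO CHOP reporter cells. Amount: 500 cells per well. Buffer or medium: F12 medium, 10% FBS. Compound dosing: one dose, 10 µM in 0.5% DMSO. Incubation: 6 h compound exposure at 37 °C after overnight seeding. Technique: Steady-Glo luciferase luminescence. Benchmarks: tunicamycin and DMSO controls.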
# NOD2 RIPK2 PPI: NOD2-RIPK2 protein interaction inhibition; CHO BLA complementation NOD2-RIPK2, CCF4 ratio; 360,000 compounds, 0.38% hits; O43353; inhibition, % at 4.98 µM; in the data active means inhibition above about 21%;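 further: 0% = vehicle only and 100% = reference blocker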
# TLR4-MyD88 BLA: blocks binding of human TLR4 to MyD88 | O00206+Q99836 | HeLa CL3-4 TLR4/MyD88 BLA complementation, FRET ratio | inhibition, % at 8.4 µM | 200,000 compounds, 0.18% hits | AID 861; in the data active means inhibition above about 25%;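 further: 0% = vehicle and 100% = reference inhibitor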
# * hit, by the source's call; . = not tested or not shown. Many of the other results were omitted from the sample, so hits are more common in it than they were.
SMILES,CHOP inh,UPR XBP1 act,TLR9-MyD88 block,CHOP UPR activ,NOD2 RIPK2 PPI,TLR4-MyD88 BLA
COc1ccc([C@@H]2C[C@@H](c3ccccc3)Oc3c(C)ccc(C(C)C)c32)cc1,.,-2,.,-1,.,.
COCCn1c(C)cc(/C=C2/NC(=O)N(c3cccc(Cl)c3)C2=O)c1C,71*,2,-1,3,-5,-8
CCCCC1(Cc2ccc([N+](=O)[O-])cc2)C(=O)N(c2ccccc2)N(c2ccccc2)C1=O,77*,0,-4,14,4,-1
O=S(=O)(c1ccc(Cl)cc1)N1CCN(C(=S)Nc2ccc(F)c(Cl)c2)CC1,78*,-3,3,-1,10,-8
CCOc1cc(C)nc(N2CCCC(C(=O)NCc3ccccc3F)C2)n1 (stereo not given),71*,2,3,-2,-1,-1
S=c1[nH]nc(COc2ccccc2)n1C1CCCCC1,29,-3,1,1,7,-3
CCOC1(OCC)C(c2ccc(N)cc2)C(C#N)(C#N)C1(OCC)OCC (stereo not given),88*,0,-3,0,-1,1
Cc1cc(C(=O)COC(=O)c2ccccc2Br)c(C)n1CC1CCCO1 (stereo not given),77*,-7,-2,-9,-4,.
COc1ccc(S(=O)(=O)N2CCN(C(=O)c3ccco3)CC2)cc1C(C)(C)C,.,-3,18,3,-1,.
CON/C=C(\C=Nc1ccccc1)c1ncc(C(F)(F)F)cc1Cl,89*,-1,-5,-2,-14,2
C=CCn1c(SCc2nc3sc4c(c3c(=O)[nH]2)CCCC4)nc2ccccc2c1=O,-8,1,-5,4,-5,12
COc1ccccc1/C=C1\SC(=S)N(CC(=O)Nc2nnc(C)s2)C1=O,72*,-3,.,-1,.,-4
CC(C)OCC(O)CN1CCN(CCN2C(=O)c3cccc4cccc(c34)C2=O)CC1 (stereo not given),.,-5,-9,2,8,.
Cc1ccc(CN(C)CC(=O)Nc2ccc3c(c2)CCC3)cc1,-25,-1,-2,2,6,5
CN(CC(=O)Nc1ccccc1Br)C(=O)c1ccccc1OCc1ccc(Cl)cc1,.,.,7,.,11,.
Fc1ccc(-c2nnc(-c3ccc(Cl)cc3Cl)o2)cc1,80*,-8,-2,-8,-17,-7
COc1ccc(C2/C=C\CN(C(=O)Nc3ccccc3)CC(=O)N2Cc2ccc(F)cc2)cc1 (stereo not given),9,-2,7,0,7,.
Nc1nc(N)nc(-c2ccc(Oc3ccccc3)cc2)n1,9,-1,8,-1,-6,-5
O=c1[nH]c(=O)n(Cc2ccccc2)c2nc(-c3ccco3)cc(C(F)(F)F)c12,71*,11,0,-3,6,-2
Cc1nc2sc(C(=O)c3ccccc3)c(N)c2c(C)c1C,-2,4,0,2,-4,-3
N#Cc1ccccc1S(=O)(=O)N1CCN(Cc2cc3c(cc2Br)OCCO3)CC1,.,.,5,.,1,.
C[C@@H]1CCCCO[C@@H](CN(C)C(=O)CCCN(C)C)[C@@H](C)CN([C@H](C)CO)C(=O)c2cc(NC(=O)CCC(F)(F)F)ccc2O1,.,.,-11,.,-11,.
CC(C)(C)c1nnc(NC(=O)c2cc(-c3ccccc3)nc3ccccc23)s1,74*,-2,5,2,-2,0
CCCC(=O)NC(c1cccs1)c1cc([N+](=O)[O-])c2cccnc2c1O (stereo not given),36,.,-6,.,-1,-3
COc1cccc(CNC(=S)Nc2ccc3c(c2)c(=O)n(C)n3Cc2ccccc2)c1,.,.,.,.,-2,.
Cc1cccc(S(=O)(=O)N(C)C[C@H]2OCc3cnnn3CCCC(=O)N([C@H](C)CO)C[C@H]2C)c1,.,.,-5,.,-15,.
CCOc1ccc(/C=N/NC(=O)COc2ccccc2-c2ccccc2)cc1,78*,-4,6,-1,5,-9
CN(C)C=Nc1nonc1-c1ccccc1,10,0,-9,2,0,.
O=C(c1ccco1)N1C(=O)c2cccc3c(S(=O)(=O)N4CCCC4)ccc1c23,74*,2,-6,0,-10,4
